Data as given in ChEMBL document CHEMBL4513216, “Probing the Open Global Health Chemical Diversity Library for Multistage-Active Starting Points for Next-Generation Antimalarials” (ACS Infect Dis, 2020).

Assay: Toxicity liver stage against HepG2, at 10uM
Assay type: cell-based
Set-up: test concentration 10 uM, cell line HepG2-A16-CD81EGFP
Conditions: human, HepG2-A16-CD81EGFP cells; read-out: INHIBITION
Outline: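 Uninfected HepG2-A16-CD81EGFP cells, 3 × 10^3 per well, 1536-well, plated on prespotted compound at 10 μM final, parasite-free screening media added to match infected plates; puromycin 10 μM positive, DMSO 0.5% negative; run in parallel with 48 h PbLuc assay at 37 °C, 5% CO2; viability by CellTiter-Glo luminescence, normalized to controls.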

Row | SMILES | cytotoxicity at 10 µM
1 | CCOC[C@]12COC[C@H]1CN(Cc1ccc3c(c1)OCO3)C2 | -119%
2 | Cc1nc(C)n(CC2CN(Cc3ccc4c(c3)OCCO4)CCO2)n1 (stereo not given) | -3.63%
3 | CN(C)CCO[C@@H]1CC[C@H]2[C@H]1OCCN2C(=O)c1ccccc1F | 2.25%
4 | COCc1nc(C(=O)NS(=O)(=O)c2ccc(C)s2)cs1 | -4.61%
5 | N#Cc1ccc(N2CCCN(C(=O)CC3CCCO3)CC2)cc1 (stereo not given) | -4.69%
6 | Cc1cccc(CN2C[C@H]3CC[C@@H](C2)N(Cc2c(C)noc2C)C3=O)n1 | 0.296%
7 | CN(CCOc1cccc(F)c1)Cc1nc2c(cnn2C)c(=O)[nH]1 | -0.966%
8 | CCN(CC(F)(F)F)C(=O)C1CCCN(Cc2ccccn2)C1 (stereo not given) | -2.3%
9 | CCN1CCN(c2ccccc2NC(=O)NCc2ccon2)CC1 | 10.4%
10 | Cc1cc(N(C)Cc2ncc[nH]2)nc(-c2cccnc2)n1 | 4.37%
11 | c1ccc(CN2CCCC2)c(CNc2cncc3nnnn23)c1 | 0.351%
12 | COc1cccc(CCC2CCCN(C(C)=O)C2)c1 (stereo not given) | -15.9%
13 | Cc1cccn2c(=O)cc(OC(=O)c3ccc(OC(C)C)cc3)nc12 | 10%
14 | CN(C)c1nccnc1N1CC[C@@]2(O)CCNC[C@H]2C1 | 7.12%
15 | CCCc1ccc(S(=O)(=O)NCCNC(=O)c2ccoc2)cc1 | 7.36%
16 | COCC1CCN(C(C(=O)O)c2c(F)cccc2OC(C)C)CC1 (stereo not given) | 0.515%
17 | COc1cccc(CN(C)C(=O)CN2CCN(c3nccs3)CC2)c1 | -3.98%
18 | O=C(O)CC[C@@H]1CN(c2ncnc3[nH]ccc23)CC[C@@H]1N1CCOCC1 | -15.8%
19 | COc1ccc(-c2nc(CCNC(=O)NCC3CCOC3)co2)cc1 (stereo not given) | -3.1%
20 | COc1nonc1NCn1nc(C)cc1C | -15%
21 | COc1cccc(C(C)N2CCN(S(=O)(=O)CCCF)CC2)c1 (stereo not given) | 2.5%
22 | Cc1ccc(CN2C[C@@H](c3ccccc3)[C@@]3(CCNC3=O)C2)o1 | -119%

Row | SMILES | cytotoxicity at 10 µM
23 | COc1cccc(NC(C(N)=O)c2ccc(Br)cc2)c1 (stereo not given) | 11.3%
24 | COc1ncccc1NC(=O)C1CCOCC1 | -29.8%
25 | O=C(Cc1n[nH]c2ccccc12)N1CCC(Nc2cccnn2)CC1 | -7.44%
26 | CC(C)(C)SCCCC(=O)N1CCC(Nc2cccnn2)CC1 | -8.26%
27 | CCCc1cc(C(=O)N2CCC3(CCCN(CCO)C3=O)C2)cs1 (stereo not given) | -144%
28 | N#Cc1cnc(N2Cc3cnn(Cc4ccc(F)cc4)c3C2)nc1N | 4.84%
29 | O=C(NCCc1nc(-c2cccnc2)no1)c1ccc(C2CCCO2)s1 (stereo not given) | 11.2%
30 | Cc1cc2c(cc1C)C(NC1CC1)CCCO2 (stereo not given) | 4.57%
31 | FC(F)(F)C1CCc2nnc(CNCc3cccs3)n2C1 (stereo not given) | 2.9%
32 | Cc1nc2c(c(N(C)C)n1)CCN(C(=O)c1ccc(N)nc1)C2 | -8.26%
33 | CN1C[C@@H](NC(=O)C(C)(C)C)C[C@H]1C(=O)NCc1ncc[nH]1 | 0.452%
34 | COc1ccccc1C1Cn2c(C)cnc2CN1Cc1ccc(C)nc1 (stereo not given) | -3.18%
35 | CN(C)C[C@H]1O[C@H](Cc2cc(-c3ccccn3)on2)CC[C@@H]1O | -3.15%
36 | CCN(CC)C(=O)c1ccc(NC(=O)CNc2ccc(F)cc2Cl)cc1 | -5.31%
37 | CNC(=O)CCNC(=O)CCc1c(C)nc2cc(O)nn2c1C | -2.7%
38 | O=C(N[C@@H]1CCN(C(=O)c2ccc(F)cc2Cl)C[C@H]1O)c1ccccn1 | -0.0395%
39 | CCOc1ncccc1CNC(=O)NCC(O)c1ccccc1OC (stereo not given) | -6.85%
40 | c1ccc(CO[C@H]2CO[C@@]3(CCCN(Cc4cccnc4)C3)C2)nc1 | -6.37%
41 | CC(NC(=O)c1cc(Br)c2c(c1)OCCO2)C(N)=O (stereo not given) | -1.06%
42 | CN(CCc1cnn(C)c1)C(=O)Cn1c(=O)[nH]c2ccccc21 | 4.5%
43 | Cn1nc(C2CN(C(=O)c3cccnc3)C2)c2nccnc21 | -21.7%
44 | CC(=O)NCC(=O)N1CCC2(CC1)CN(c1cccnc1)C(=O)CO2 | 3.76%

Row | SMILES | cytotoxicity at 10 µM
45 | CC(Cn1ccnc1)NC(=O)NCc1cccnc1OC1CCCC1 (stereo not given) | -13.3%
46 | COCCn1ccnc1C1CCN(C(=O)CSc2nnc(C)o2)CC1 | -11.5%
47 | Cc1cc(NCC2CCCO2)cc(=O)n1C (stereo not given) | -8.19%
48 | Cc1cn2nc(N3CCCC3C(=O)N3CCOCC3)sc2n1 (stereo not given) | -3%
49 | COc1cc(C)nc(N2CCN(C(=O)CNC(C)(C)C)CC2)n1 | -7.67%
50 | CC[C@@H]1N(Cc2ccco2)CCC[C@]12CCC(=O)N2C | -0.00736%
51 | COc1ccc(C2CCCCCN2S(=O)(=O)N(C)C)cc1 (stereo not given) | -9.87%
52 | Cc1nc2c(cc1C(=O)O)CCN(Cc1ccsc1)CC2 | 9.62%
53 | Cc1csc(CN(C)C(=O)c2cccc(CCC(C)(C)O)c2)n1 | -2.32%
54 | CNC(=O)NC(=O)CCSc1ccccc1Cl | -5.13%
55 | O=C(CC(F)(F)F)N1CCCC(c2nccn2Cc2ccncc2)C1 (stereo not given) | 3.22%
56 | Cc1nc(CN2Cc3nccn3CC(COCC3CC3)C2)cs1 (stereo not given) | 11.3%
57 | Cc1ccccc1CSc1ncccc1C(=O)N(C)C | -7.24%
58 | CN1CCN([C@@H]2CN(C(=O)c3cc4ccc(F)cc4[nH]3)C[C@H]2O)CC1 | -10.4%
59 | N#Cc1cccc(C(=O)N2CC(c3nc(-c4cccnc4)no3)C2)c1 | -6.03%
60 | NC(=O)c1ccc(CN2CCCC(O)C2)cc1 (stereo not given) | 0.459%
61 | Cc1nc(N(C)C)ncc1C(=O)NCCc1csc(-c2cnccn2)n1 | -5%
62 | CN(C)CCCN(CCC#N)C(=O)Nc1ccc2[nH]ccc2c1 | -52.4%
63 | CC(=O)N1CCC(C(=O)N2CCCC(Cc3ccccn3)C2)CC1 (stereo not given) | 6.97%
64 | CNc1nc2c(s1)C(=O)CN(C(=O)NCCc1ccccc1)C2 | -7.38%
65 | Cc1nc(C)n(CC2CCCN(CCC(=O)Nc3cc(C)on3)C2)n1 (stereo not given) | -1.68%
66 | COc1ncccc1NC(=O)N1CCC(CN2CCOCC2)CC1 | -6.78%

Row | SMILES | cytotoxicity at 10 µM
67 | CCCS(=O)(=O)NC(=O)c1ccc(-n2nc(C)cc2C)cc1 | 1.36%
68 | CC(=O)N1CCCC1c1nc(C)c2c(n1)N(Cc1ccccn1)CCC2 (stereo not given) | 0.711%
69 | CO[C@@H]1CC[C@H]2[C@H]1OCCN2C(=O)COc1ccc(C)cc1 | -99%
70 | Cc1nccn1CC1CCCN1S(=O)(=O)Cc1cccc(C#N)c1 (stereo not given) | -20.7%
71 | CC(N)C(=O)N1CCC(Oc2cccc(C(F)(F)F)c2)CC1 (stereo not given) | -8.54%
72 | COC(=O)C1CN(Cc2nc(-c3ccccc3)cs2)C[C@@H](C)O1 (stereo not given in full) | -0.227%
73 | CC(Oc1ccc2c(c1)OCO2)C(=O)Nc1ccon1 (stereo not given) | 1.09%
74 | CCNC(=O)Cc1ccc(NC(=O)NC(CC)c2ccncc2)cc1 (stereo not given) | -3%
75 | FC(F)(F)Cn1ccnc1CN1CCCC1c1noc(C2CC2)n1 (stereo not given) | 1.78%
76 | CC(COc1ccccc1)NCc1nc(-c2cccnc2)no1 (stereo not given) | -14.1%
77 | Cc1cc(CS(=O)(=O)C(C)C(=O)N(C)c2ccccc2)on1 (stereo not given) | 2.74%
78 | COCCO[C@H]1CCN(C(=O)c2ccsc2)[C@H]1Cc1ccncc1 | -75.4%
79 | N#Cc1ccsc1NC(=O)CCN1CCn2c(nnc2C2CC2)C1 | -5.65%
80 | CCn1nc(C)cc1C(=O)NCc1cccnc1N(C)C | -5.54%
81 | c1ccc(OCCCn2ccnc2-c2cn(C3CCNCC3)nn2)cc1 | -18.1%
82 | Cc1nc(C2CCCN2C(=O)Cc2ccc(F)cc2)nc(O)c1C (stereo not given) | -30.4%
83 | NC(=O)C1(c2cnccn2)CCCN1Cc1ccc(Cl)c(F)c1 (stereo not given) | -4%
84 | COCc1nc(CNC(=O)C(C)n2ccnc2C(C)C)no1 (stereo not given) | -0.376%
85 | O=C(NCCN1CCOCC1)c1cc(COc2ccccc2F)[nH]n1 | 13.1%
86 | Cc1ccccc1C(=O)N1CCOCC1CN(C)C (stereo not given) | -2.1%
87 | CCN(Cc1ccc2c(c1)OCO2)C(=O)NC(C)Cn1ccnc1 (stereo not given) | -13.2%
88 | Cc1nc(N2CCCC2)nc2c1CCN(Cc1ccoc1)CC2 | -134%

Row | SMILES | cytotoxicity at 10 µM
89 | COc1ccc(CNCC2CN(C3CC3)CCO2)cc1C (stereo not given) | -8.01%
90 | O=C1NCC2(CCC(C(=O)N3CCCC(O)C3)CC2)Oc2ccccc21 (stereo not given) | -24.1%
91 | Cc1ccc(N2CC3(CCN(c4nccs4)C3)C2)nn1 | -5.85%
92 | Cn1ccnc1CN1C[C@@H]2OCCN(c3ncccn3)[C@@H]2C1 | -73%
93 | CCN1CCC2(CC1)CC(NC(=O)NC)c1cc(C)ccc12 (stereo not given) | -6.01%
94 | CCN(CC)S(=O)(=O)N1CC[C@H](c2ccccc2)[C@@H]2[C@H]1CCCCN2C | 3.74%
95 | Cc1cc(CN2CC[C@]3(C[C@@H](OCC(=O)N(C)C)CO3)C2)no1 | -105%
96 | Cn1cccc1C(=O)N1CCCC2(CCCN2S(C)(=O)=O)C1 (stereo not given) | 6.28%
97 | N#CC1(C(=O)N2CCOC(c3ccc(F)cc3)C2)CCCCC1 (stereo not given) | 3.85%
98 | CCOC(=O)C(C)NC(=O)CCSc1ccc(F)cc1 (stereo not given) | 9.13%
99 | c1ccc(-c2noc(CN3CCCC(Cn4cncn4)C3)n2)nc1 (stereo not given) | 3.12%
100 | c1ccc(Cc2noc(CN3CCc4cncnc4C3)n2)cc1 | -5.91%
101 | CC(=O)NCC(=O)NCC1(O)CCN(c2cnccn2)C1 (stereo not given) | 7.89%
102 | CCOCc1ccccc1NC(=O)NC1CCN(c2ccccc2)C1 (stereo not given) | -6.31%
103 | CN1CCCC(CNC(=O)N2CCN(Cc3ccon3)CC2)C1 (stereo not given) | 15.5%
104 | CCOc1ccc(CC(CNC(=O)c2ccoc2)C(N)=O)cc1 (stereo not given) | 5.37%
105 | CCn1nccc1CNC(=O)C(C)n1cc2c(n1)c(C)nn2C (stereo not given) | 5.32%
106 | COc1ccc(CNC2CCCc3nc(N(C)C)ncc32)c(OC)c1 (stereo not given) | 1.42%
107 | CN(C)C(=O)CN1CCN(Cc2coc(-c3cccc(F)c3)n2)CC1 | -3.16%
108 | c1cnc(N2CC[C@@H]3[C@@H]2CCN3Cc2cccs2)nc1 | 3.91%
109 | Cn1cnc(S(=O)(=O)N2CCCc3cccc(F)c32)c1Cl | -4.63%
110 | COc1ccccc1CN1C[C@@H]2COC[C@]2(COc2cccnc2)C1 | 6.24%
